# From article PMC13252795 (International journal for parasitology, 2017)
# What was measured:
# [1] = cattle; ref Huang et al., 2015; Schaefer et al., 2016; Hulverson et al., 2017; cited from earlier work
# [2] = system: B. besnoiti tachyzoites (Bb-Spain1) in HFF cells; assay: Transmission electron microscopy of B. besnoiti-infected HFF treated with BKIs; assay type: cell-based, Besnoitia besnoiti; conditions: 5 μM, HFF cells, 4, 6 and 8 days; listed as BKI-1294
# [3] = biological target: recombinant BbCDPK1 (rBbCDPK1) (Besnoitia besnoiti, UniProt A0A290U7L2); assay: BbCDPK1 enzymatic activity inhibition, Kinase-Glo luciferase assay; assay type: biochemical
# [4] = system: B. besnoiti tachyzoites (Bb-Spain1) in Marc-145 cells; assay: Short term dose-response assays, EC50 and EC99 determination by qPCR; assay type: cell-based, Besnoitia besnoiti
# Marc-145 cells = assay: Mammalian cell toxicity, XTT cell viability assay; assay type: cell-based; conditions: uninfected Marc-145 cells, 5 μM, 72 h
# Procedure, shortened: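 Exponential-phase Marc-145 cells were seeded at 2 × 10^5 cells/mL together with test compound dissolved in DMSO, in quadruplicate, and grown 72 h at 37 °C in humidified 5% CO2. XTT reagent was then added for 4 h, and […]. Percent growth inhibition was calculated relative to the DMSO vehicle.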
smiles,measurement,setting,value
CCOc1ccc2cc(-c3nn(CC4CCN(C)CC4)c4ncnc(N)c34)ccc2c1 [Compound 1294],Plasma levels achieved,[1],up to 5 μM
same,Effect on ultrastructure of tachyzoites (TEM),[2],formed multinucleated complexes
same,IC50 values against BbCDPK1 (in words),[3],lower nanomolar range
same,EC99 (B. besnoiti),"[4]; BKI added at 0 hpi, 3-day proliferation assay, qPCR, Marc-145 cells",2.38 µM
same,EC50,"[4]; Besnoitia besnoiti, MARC145, 72 h, read-out: EC50 (B. besnoiti)",0.045 µM
same,Percentage of cytotoxicity compared to DMSO-treated negative control,Marc-145 cells,5.2%
